Data on 11 compounds can be found in ChEMBL document CHEMBL3243938, “Mercapto heterocyclic carboxylic acids, analogues of 3-mercaptopicolinic acid” (J Med Chem, 1977).

The source made the active and inactive calls. The rule behind the calls is not given here.

Data set [1] deals with Rattus norvegicus. The data set is described as follows: Hypoglycemic activity in 48-hrs fasted rat assessed as decrease in blood glucose level at 300 mg/kg, ip measured up to 4 hrs after drug administration. On the set-up: dose 300 mg/kg. The class given is functional, organism-based. The method, boiled down:
(§1)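 Male rats of about 200 g were fasted 48 h. A zero-time tail-vein blood sample was taken on the morning of the test, then compound was given ip as a suspension in 0.9% saline or orally as a suspension in 0.5% tragacanth. Vehicle-only rats served as controls. Tail-vein blood was sampled at 1, 2 and 4 h for glucose.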

For data set [2], the system named is Rattus norvegicus. As to the kind of experiment: Hypoglycemic activity in 48-hrs fasted rat assessed as decrease in blood glucose level at 300 mg/kg, po measured up to 4 hrs after drug administration. The class given is functional, organism-based. On the set-up: dose 300 mg/kg. The method, boiled down:
as §1

The test system of data set [3] is Rattus norvegicus. As to the kind of experiment: Hypoglycemic activity in 48-hrs fasted rat assessed as decrease in blood glucose level at 200 mg/kg, po after 4 hrs. The class given is functional. A digest of the protocol:
as §1

Data set [4] relates to Rattus norvegicus. As to the kind of experiment: Hypoglycemic activity in 48-hrs fasted rat assessed as decrease in blood glucose level at 200 mg/kg, po after 1 hr. The class given is functional. A digest of the protocol: as §1
Data set [5] has as its system Rattus norvegicus. As to the kind of experiment: Hypoglycemic activity in 48-hrs fasted rat assessed as decrease in blood glucose level at 200 mg/kg, po after 2 hrs. The class given is functional. The method, boiled down: as §1
Data set [6] relates to Rattus norvegicus. As to the kind of experiment: Toxicity in 48-hrs fasted rat assessed as mortality at 200 mg/kg, ip after 4 hrs. The class given is organism-based. On the set-up: dose 200 mg/kg, route intraperitoneal. The conditions noted are these: in vivo. The method, boiled down:
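Male rats, about 200 g, fasted 48 h before dosing. Given ip as a suspension in 0.9% saline; vehicle-only group run as controls. Tail-vein blood taken at time zero and at 1, 2 and 4 h after dosing.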

Data set [7] relates to Rattus norvegicus. The data set is described as follows: Hypoglycemic activity in 48-hrs fasted rat assessed as decrease in blood glucose level at 200 mg/kg, ip after 1 hr. The class given is functional. Conditions: route intraperitoneal. A digest of the protocol: as §1
Data set [8] deals with Rattus norvegicus. The data set is described as follows: Hypoglycemic activity in 48-hrs fasted rat assessed as decrease in blood glucose level at 200 mg/kg, ip after 2 hrs. The format is functional. Conditions: route intraperitoneal. A digest of the protocol:
as §1

With `CS(=O)(=O)c1cccnc1C(=O)O`, the result in data set [1] and in data set [2] was inactive.
For `O=C(O)c1nc(C(=O)O)c(S)cc1S`, the outcome in data set [1] and in data set [2] was inactive.
As for `C[S+]([O-])c1cccnc1C(=O)O` (centres undefined), the result in data set [1] and in data set [2] was inactive.
As to `O=C(O)c1nccnc1S`, the result in data set [1] and in data set [2] was inactive.
`CCCCNC(=O)NS(=O)(=O)c1ccc(C)cc1` [TOLBUTAMIDE]: the inhibition in vivo – broadly, how much of the control response was suppressed – at 200 mg/kg was 48% in data set [3], 28% in data set [4] and 47% in data set [5].
`O=C(O)c1nc2ccccc2cc1S`: the outcome in data set [1] and in data set [2] was inactive.
As to `O=C(O)c1ncc2ccccc2c1S`, the outcome in data set [1] and in data set [2] was inactive.
Take `O=C(O)c1[nH]c2ccccc2c1S`: the Activity result in data set [6] was “Toxic”. Besides, the inhibition in vivo at 200 mg/kg came to 45% in data set [7] and 51% in data set [8].
For `CCOC(=O)c1ncsc1S`, the outcome in data set [1] and in data set [2] was inactive.
As for `O=C(O)c1ncc(S)cc1S`, the outcome in data set [1] and in data set [2] was inactive.
On to `O=C(O)c1ccc(S)c(C(=O)O)n1`, for which the outcome in data set [1] and in data set [2] was inactive.
